{"source": "paper PMC5692558", "about": "(Proceedings of the National Academy of Sciences of the …, 2017)", "molecules": {"B1": {"name": "W284S: STAC3 disease mutation linked to Native American myopathy (protein)", "chain": "MTEKEVLESPKPSFPAETRQSGLQRLKQLLRKGSTGTKEMELPPEPQANGEAVGAGGGPIYYIYEEEEEEEEEEEEPPPEPPKLVNDKPHKFKDHFFKKPKFCDVCARMIVLNNKFGLRCKNCKTNIHEHCQSYVEMQRCFGKIPPGFHRAYSSPLYSNQQYACVKDLSAANRNDPVFETLRTGVIMANKERKKGQADKKNPVAAMMEEEPESARPEEGKPQDGNPEGDKKAEKKTPDDKHKQPGFQQSHYFVALYRFKALEKDDLDFPPGEKITVIDDSNEESWRGKIGEKVGFFPPNFIIRVRAGERVHRVTRSFVGNREIGQITLKKDQIVVQKGDEAGGYVKVYTGRKVGLFPTDFLEEI", "modifications": "left off: His6, end not stated, cleaved | maltose-binding protein, end not stated, cleaved"}, "B2": {"name": "deletion of both SH3 domains: truncated STAC3 missing both SH3 domain (1–244) (protein, UniProt Q96MF2 1-244, looked up, fragment)", "chain": "MTEKEVLESPKPSFPAETRQSGLQRLKQLLRKGSTGTKEMELPPEPQANGEAVGAGGGPIYYIYEEEEEEEEEEEEPPPEPPKLVNDKPHKFKDHFFKKPKFCDVCARMIVLNNKFGLRCKNCKTNIHEHCQSYVEMQRCFGKIPPGFHRAYSSPLYSNQQYACVKDLSAANRNDPVFETLRTGVIMANKERKKGQADKKNPVAAMMEEEPESARPEEGKPQDGNPEGDKKAEKKTPDDKHKQP"}, "B3": {"name": "STAC3: human STAC3 isoform a (NP_659501.1) (protein)", "chain": "GFQQSHYFVALYRFKALEKDDLDFPPGEKITVIDDSNEEWWRGKIGEKVGFFPPNFIIRVRAGERVHRVTRSFVGNREIGQITLKKDQIVVQKGDEAGGYVKVYTGRKVGLFPTDFLEEI", "modifications": "left off: His6, end not stated, cleaved | maltose-binding protein, end not stated, cleaved"}}, "key": {"[1]": {"tested_on": "STAC3 W284S", "assay": "ITC, II–III loop with STAC3 W284S", "assay_type": "binding, human", "details": "25 °C, pH 7.4, NAM mutant W284S"}, "[2]": {"tested_on": "human CaV1.2", "assay": "CaV1.2 inactivation", "assay_type": "cell-based", "details": "Xenopus oocytes, two-electrode voltage clamp, Ba^2+ or Ca^2+ solution", "method_in_brief": "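Human CaV1.2 α1c (splice variant a1c77) cRNA (8.2–10.9 ng) was co-injected with rabbit β1 (11.7–15.5 ng), with optional rabbit α2δ (11.7 ng) and human STAC3 isoform a (9.8–13.0 ng). Oocytes were held at 18 °C in OR3 (pH 7.6) and recorded 3–4 d later. BAPTA was pre-injected; perfusate was 40 mM Ba2+ or Ca2+, pH 7.4. P/4 leak subtraction; two-tailed unpaired t test.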"}, "[3]": {"molecular_target": "T1, STAC2 tandem SH3 domains (residues 296–411) (human, UniProt Q6ZMT1 296-411)", "T1 sequence (looked up)": "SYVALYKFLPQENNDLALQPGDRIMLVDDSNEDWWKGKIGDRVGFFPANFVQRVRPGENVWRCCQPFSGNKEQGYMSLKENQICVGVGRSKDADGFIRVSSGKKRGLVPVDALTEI", "assay": "ITC"}, "[4]": {"molecular_target": "T2, STAC1 tandem SH3 domains (residues 288–402) (human, UniProt Q99469 288-402)", "T2 sequence (looked up)": "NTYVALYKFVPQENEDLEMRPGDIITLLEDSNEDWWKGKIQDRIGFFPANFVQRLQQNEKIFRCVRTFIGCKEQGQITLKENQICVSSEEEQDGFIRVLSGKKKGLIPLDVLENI", "assay": "ITC"}, "[5]": {"molecular_target": "T3, STAC3 tandem SH3 domains (residues 245–364) (human, UniProt Q96MF2-1 245-364)", "T3 sequence (looked up)": "B3 chain", "assay": "ITC"}, "[6]": {"molecular_target": "T4, STAC2 tandem SH3 domains with Gln-306 mutated to Leu (human, UniProt Q6ZMT1 296-411, Gln-306 to Leu)", "T4 sequence (looked up)": "T1 sequence (looked up) with Q11L", "assay": "ITC"}, "[7]": {"tested_on": "stac^−/− myotubes", "details": "ref [16], cited from earlier work"}, "[8]": {"tested_on": "skeletal muscle CaV1.1 complex", "details": "STAC3 W284S; ref [18]; listed as NAM mutation; cited from earlier work"}, "[9]": {"tested_on": "CaV1.2", "details": "ref [15]; cited from earlier work"}}, "note": "Substitutions are numbered along the chain they refer to. Names may count otherwise. “Also recorded” adds a separate entry of the source.", "data": [{"molecule": "CaV1.1 728–775: fragment 728–775 of the CaV1.1 II–III loop (core II–III loop) (NVNEVKDPYPSADFPGDDEEDEPEIPLSPRPRPLAELQLKEKAVPIPE; left off: His6, end not stated, cleaved | maltose-binding protein, end not stated, cleaved)", "values": [{"measurement": "interaction detected by ITC", "setting": "[1]", "result": "no longer able to detect an interaction"}, {"measurement": "interaction detected by ITC", "setting": "[1]; listed as II–III loop peptide", "result": "decreases the affinity to levels below detection"}]}, {"molecule": "IPRAAA: mutation at the binding interface tested for CaV1.2 inactivation (NVNEVKDPYPSADFPGDDEEDEPEAALSPAPRPLAELQLKEKAVPIPE; left off: His6, end not stated, cleaved | maltose-binding protein, end not stated, cleaved)", "values": [{"measurement": "effect on slowing of CaV1.2 inactivation induced by STAC3", "setting": "[2]", "result": "neither mutations at the binding interface (W284S or IPRAAA) nor an outright deletion of both SH3 domains affected the slowing of inactivation"}]}, {"molecule": "NVNEVKDPYPSADFPGDDEEDEPEIPLSPRPRPLAELQLKEKAVPIPE (domain or fragment, human, UniProt Q13698 728-775, looked up)", "note": "[CaV1.1 728–775 (core II–III loop)]", "values": [{"measurement": "Kd", "setting": "[3]", "result": 1.85, "unit": "µM"}, {"measurement": "fold higher affinity than STAC2", "setting": "[4]", "result": "~2.4", "unit": "fold"}, {"measurement": "fold higher affinity than STAC2", "setting": "[5]", "result": "~2.2", "unit": "fold"}]}, {"molecule": "EDEPEIPLSPRPRP (peptide, UniProt Q13698 747-760, looked up)", "note": "[CaV1.1 747–760 (minimal peptide)]", "values": [{"measurement": "fold lower affinity than wild type", "setting": "[6]", "result": "~2", "unit": "fold"}, {"measurement": "Kd", "setting": "[5]", "result": 10.6, "unit": "µM"}]}, {"molecule": "B1", "values": [{"measurement": "effect on slowing of CaV1.2 inactivation induced by STAC3", "setting": "[2]", "result": "neither mutations at the binding interface (W284S or IPRAAA) nor an outright deletion of both SH3 domains affected the slowing of inactivation"}, {"measurement": "effect on EC coupling", "setting": "[7]; STAC3 W284S (NAM mutation)", "result": "diminished EC coupling; also recorded: large reduction in EC coupling"}, {"measurement": "effect on depolarization-induced calcium release", "setting": "[7]; reconstituted stac^−/− myotubes, [17]", "result": "drastic reduction in depolarization-induced calcium release"}, {"measurement": "recruitment of STAC3 into the skeletal muscle CaV1.1 complex / interaction with CaV1.1", "setting": "[8]", "result": "did not appear to abolish the interaction between CaV1.1 and STAC3"}]}, {"molecule": "B2", "values": [{"measurement": "effect on slowing of CaV1.2 inactivation induced by STAC3", "setting": "[2]", "result": "neither mutations at the binding interface (W284S or IPRAAA) nor an outright deletion of both SH3 domains affected the slowing of inactivation; also recorded: still resulted in slower inactivation"}]}, {"molecule": "B3", "values": [{"measurement": "effect on inactivation of CaV1.2", "setting": "[9]", "result": "dramatic reduction in the speed of inactivation"}]}]}
